Converted amounts (≈) assume the structure as drawn.
How the values were obtained:
Type in all cases: functional
[1] = tested on: Staphylococcus epidermidis; experiment: Antibacterial activity against methicillin-sensitive Staphylococcus epidermidis 09-6 after 18 to 24 hrs by twofold serial dilution method
Procedure, shortened: (§1)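 Standard twofold serial agar dilution method on agar media for MIC determination. Screened against representative Gram-positive and Gram-negative strains. Levofloxacin and GMFX served as control drugs.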

[2] = tested on: Staphylococcus epidermidis; experiment: Antibacterial activity against methicillin-resistant Staphylococcus epidermidis 09-2 after 18 to 24 hrs by twofold serial dilution method; procedure, shortened: as §1
[3] = tested on: Staphylococcus epidermidis; experiment: Antibacterial activity against methicillin-resistant Staphylococcus epidermidis 09-3 after 18 to 24 hrs by twofold serial dilution method; procedure, shortened: as §1
Klebsiella pneumoniae [4] = experiment: Antibacterial activity against Klebsiella pneumoniae 09-21 after 18 to 24 hrs by twofold serial dilution method
Procedure, shortened: (§2)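 MIC determined by the standard twofold serial dilution method on agar media, screening against Gram-positive and Gram-negative strains. Levofloxacin and gemifloxacin were run alongside as reference drugs.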

Klebsiella pneumoniae [5] = experiment: Antibacterial activity against Klebsiella pneumoniae 09-22 after 18 to 24 hrs by twofold serial dilution method; procedure, shortened: as §2
Enterococcus faecalis [6] = experiment: Antibacterial activity against Enterococcus faecalis 08-12 after 18 to 24 hrs by twofold serial dilution method; procedure, shortened: as §2
Escherichia coli [7] = experiment: Antibacterial activity against Escherichia coli ATCC 25922 after 18 to 24 hrs by twofold serial dilution method; procedure, shortened: as §2
Klebsiella pneumoniae [8] = experiment: Antibacterial activity against Klebsiella pneumoniae 09-23 after 18 to 24 hrs by twofold serial dilution method; procedure, shortened: as §2
Streptococcus pneumoniae [9] = experiment: Antibacterial activity against Streptococcus pneumoniae 08-4 after 18 to 24 hrs by twofold serial dilution method; procedure, shortened: as §2
Escherichia coli [10] = experiment: Antibacterial activity against Escherichia coli 08-22 after 18 to 24 hrs by twofold serial dilution method; procedure, shortened: as §2
Escherichia coli [11] = experiment: Antibacterial activity against Escherichia coli 08-21 after 18 to 24 hrs by twofold serial dilution method; procedure, shortened: as §2
Pseudomonas aeruginosa [12] = experiment: Antibacterial activity against Pseudomonas aeruginosa 09-33 after 18 to 24 hrs by twofold serial dilution method; procedure, shortened: as §2
Streptococcus pneumoniae [13] = experiment: Antibacterial activity against Streptococcus pneumoniae 08-2 after 18 to 24 hrs by twofold serial dilution method; procedure, shortened: as §2
Enterococcus faecium [14] = experiment: Antibacterial activity against Enterococcus faecium 08-2 after 18 to 24 hrs by twofold serial dilution method; procedure, shortened: as §2
Pseudomonas aeruginosa [15] = experiment: Antibacterial activity against Pseudomonas aeruginosa ATCC 27853 after 18 to 24 hrs by twofold serial dilution method; procedure, shortened: as §2
Enterococcus faecium [16] = experiment: Antibacterial activity against Enterococcus faecium 08-7 after 18 to 24 hrs by twofold serial dilution method; procedure, shortened: as §2
Staphylococcus aureus [17] = experiment: Antibacterial activity against methicillin-resistant Staphylococcus aureus 08-1 after 18 to 24 hrs by twofold serial dilution method; procedure, shortened: as §1
[18] = tested on: Staphylococcus epidermidis; experiment: Antibacterial activity against methicillin-resistant Staphylococcus epidermidis 09-4 after 18 to 24 hrs by twofold serial dilution method; procedure, shortened: as §1
Staphylococcus aureus [19] = experiment: Antibacterial activity against methicillin-sensitive Staphylococcus aureus 08-2 after 18 to 24 hrs by twofold serial dilution method; procedure, shortened: as §1
Enterococcus faecalis [20] = experiment: Antibacterial activity against Enterococcus faecalis 08-10 after 18 to 24 hrs by twofold serial dilution method; procedure, shortened: as §2
Pseudomonas aeruginosa [21] = experiment: Antibacterial activity against Pseudomonas aeruginosa 09-35 after 18 to 24 hrs by twofold serial dilution method; procedure, shortened: as §2
Pseudomonas aeruginosa [22] = experiment: Antibacterial activity against Pseudomonas aeruginosa 09-32 after 18 to 24 hrs by twofold serial dilution method; procedure, shortened: as §2
Staphylococcus aureus [23] = experiment: Antibacterial activity against Staphylococcus aureus ATCC […] after 18 to 24 hrs by twofold serial dilution method; procedure, shortened: as §2
Pseudomonas aeruginosa [24] = experiment: Antibacterial activity against Pseudomonas aeruginosa 09-34 after 18 to 24 hrs by twofold serial dilution method; procedure, shortened: as §2
[25] = tested on: Staphylococcus epidermidis; experiment: Antibacterial activity against methicillin-sensitive Staphylococcus epidermidis 09-3 after 18 to 24 hrs by twofold serial dilution method; procedure, shortened: as §1

| Structure (SMILES) | MIC [1] [µg/mL] | MIC [2] [µg/mL] | MIC [3] [µg/mL] | MIC (Klebsiella pneumoniae [4]) [µg/mL] | MIC (Klebsiella pneumoniae [5]) [µg/mL] | MIC (Enterococcus faecalis [6]) [µg/mL] | MIC (Escherichia coli [7]) [µg/mL] | MIC (Klebsiella pneumoniae [8]) [µg/mL] | MIC (Streptococcus pneumoniae [9]) [µg/mL] | MIC (Escherichia coli [10]) [µg/mL] | MIC (Escherichia coli [11]) [µg/mL] | MIC (Pseudomonas aeruginosa [12]) [µg/mL] | MIC (Streptococcus pneumoniae [13]) [µg/mL] | MIC (Enterococcus faecium [14]) [µg/mL] | MIC (Pseudomonas aeruginosa [15]) [µg/mL] | MIC (Enterococcus faecium [16]) [µg/mL] | MIC (Staphylococcus aureus [17]) [µg/mL] | MIC [18] [µg/mL] | MIC (Staphylococcus aureus [19]) [µg/mL] | MIC (Enterococcus faecalis [20]) [µg/mL] | other results |
| --- | --- | --- | --- | --- | --- | --- | --- | --- | --- | --- | --- | --- | --- | --- | --- | --- | --- | --- | --- | --- | --- |
| CCO/N=C1\CN(c2nc3c(cc2F)c(=O)c(C(=O)O)cn3C2CC2)CC1/C(N)=N\OC (stereo not given) | 0.25 (≈ 0.56 µM) | 128 (≈ 287 µM) | 0.125 (≈ 0.28 µM) | > 128 | 1 (≈ 2.24 µM) | > 128 | > 128 | > 128 | 0.25 (≈ 0.56 µM) | > 128 | > 128 | > 128 | 128 (≈ 287 µM) | > 128 | 64 (≈ 143 µM) | > 128 | 0.25 (≈ 0.56 µM) | 0.25 (≈ 0.56 µM) | 0.25 (≈ 0.56 µM) | > 128 | MIC (Pseudomonas aeruginosa [21]): 64 µg/mL (≈ 143 µM); MIC (Pseudomonas aeruginosa [22]): 64 µg/mL (≈ 143 µM); MIC (Staphylococcus aureus [23]): 0.5 µg/mL (≈ 1.12 µM); MIC (Pseudomonas aeruginosa [24]): > 128 µg/mL; MIC [25]: 0.25 µg/mL (≈ 0.56 µM) |
| CCO/N=C1\CN(c2c(F)cc3c(=O)c(C(=O)O)cn(C4CC4)c3c2F)CC1/C(N)=N\OC (stereo not given) | 0.25 (≈ 0.539 µM) | 0.25 (≈ 0.539 µM) | 0.125 (≈ 0.27 µM) | > 128 | 0.25 (≈ 0.539 µM) | > 128 | 64 (≈ 138 µM) | > 128 | 0.25 (≈ 0.539 µM) | > 128 | > 128 | > 128 | 32 (≈ 69 µM) | > 128 | 8 (≈ 17.3 µM) | 0.25 (≈ 0.539 µM) | 0.25 (≈ 0.539 µM) | 0.5 (≈ 1.08 µM) | 0.125 (≈ 0.27 µM) | 32 (≈ 69 µM) | MIC (Pseudomonas aeruginosa [21]): 16 µg/mL (≈ 34.5 µM); MIC (Pseudomonas aeruginosa [22]): 16 µg/mL (≈ 34.5 µM); MIC (Staphylococcus aureus [23]): 0.125 µg/mL (≈ 0.27 µM); MIC (Pseudomonas aeruginosa [24]): > 128 µg/mL; MIC [25]: 0.25 µg/mL (≈ 0.539 µM) |
| CCn1cc(C(=O)O)c(=O)c2cc(F)c(N3C/C(=N\OC)C(/C(N)=N\O)C3)c(F)c21 (stereo not given) | 0.25 (≈ 0.59 µM) | 1 (≈ 2.36 µM) | 0.25 (≈ 0.59 µM) | > 128 | 1 (≈ 2.36 µM) | > 128 | 128 (≈ 302 µM) | > 128 | > 128 | > 128 | > 128 | 1 (≈ 2.36 µM) | 1 (≈ 2.36 µM) | > 128 | 1 (≈ 2.36 µM) | > 128 | 0.25 (≈ 0.59 µM) | 1 (≈ 2.36 µM) | 0.25 (≈ 0.59 µM) | > 128 | MIC (Pseudomonas aeruginosa [21]): > 128 µg/mL; MIC (Pseudomonas aeruginosa [22]): 1 µg/mL (≈ 2.36 µM); MIC (Staphylococcus aureus [23]): 0.25 µg/mL (≈ 0.59 µM); MIC (Pseudomonas aeruginosa [24]): 1 µg/mL (≈ 2.36 µM); MIC [25]: 0.25 µg/mL (≈ 0.59 µM) |
